Sampled rows, rich in hits. Any-hit rate of the full collection: about 2.5%.
JMJD2C inh: human JMJD2C demethylase inhibition. 0.069% of 330,000 active. AID 2099. inhibition, % at 2.35 µM. GST-JMJD2C(1-420) H3K9me3 demethylation, DELFIA europium;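 active = more than half of a compound's replicate wells show inhibition beyond 50%, single wells judged on their own value; inconclusive = some, but no more than half, of replicates pass 50% inhibition; inactive = no replicate passes 50% inhibition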;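 note: signal counts dimethyl H3K9 product captured on neutravidin plate; 0% = median of DMSO wells and 100% = 0.3 times that DMSO median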
proKLK7 act: activates the human kallikrein-7 zymogen; 0.9% of 370,000 active; activation, % at 7 µM; purified proKLK7, EDANS-DABCYL substrate fluorescence; 100% is mature enzyme control, 0% vehicle; AID 652039;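 active = activation above the mean of all tested compounds plus 3 SD, computed per campaign excluding outliers beyond control limits, cut at about 13% in these data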
Target sequence (P49862 whole entry, looked up): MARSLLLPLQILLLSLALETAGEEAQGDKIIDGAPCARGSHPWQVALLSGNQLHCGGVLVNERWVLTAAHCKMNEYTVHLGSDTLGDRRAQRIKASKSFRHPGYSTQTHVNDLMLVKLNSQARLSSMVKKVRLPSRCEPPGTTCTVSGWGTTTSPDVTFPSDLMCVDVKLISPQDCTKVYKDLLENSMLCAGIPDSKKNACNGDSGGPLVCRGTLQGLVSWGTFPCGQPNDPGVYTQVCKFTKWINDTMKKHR
ADAM17 inh: inhibits human ADAM17 | inhibition, % at 6.95 µM | P78536 | recombinant ADAM17, EDANS/DABCYL FRET peptide cleavage | 0.83% of 370,000 active | AID 720648;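 active = inhibition above the mean of compounds lying between control limits plus 3 SD, set per campaign, cut at about 8.5% in these data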;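 note: 0% = DMSO-only wells as the low control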
NR2E3 ag-1: agonists of human nuclear receptor NR2E3 | 0.12% of 320,000 active | inhibition of corepressor binding, % at 4.78 µM | GST-NR2E3/biotin-RetCOR TR-FRET, 1536-well | Q9Y5X4;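 active = percent inhibition above the cutoff of mean plus 3 SD of all tested compounds, set per screening campaign, cut at about 20% in these data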;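 note: 0% = DMSO wells and 100% = biotin wells as full block of FRET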
Target sequence (Q9Y5X4 whole entry, looked up): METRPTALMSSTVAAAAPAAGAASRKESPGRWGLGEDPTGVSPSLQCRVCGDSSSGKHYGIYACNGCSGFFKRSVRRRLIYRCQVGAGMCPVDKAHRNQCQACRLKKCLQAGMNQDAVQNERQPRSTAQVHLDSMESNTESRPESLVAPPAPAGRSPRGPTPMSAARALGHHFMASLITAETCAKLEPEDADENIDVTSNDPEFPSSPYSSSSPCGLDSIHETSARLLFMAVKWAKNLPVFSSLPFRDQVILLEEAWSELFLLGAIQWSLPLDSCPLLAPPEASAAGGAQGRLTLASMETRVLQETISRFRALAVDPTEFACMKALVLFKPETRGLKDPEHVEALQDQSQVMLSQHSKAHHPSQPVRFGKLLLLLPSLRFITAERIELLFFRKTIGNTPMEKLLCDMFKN
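Material – GST-tagged NR2E3 plus biotinylated RetCOR corepressor · Quantity – NR2E3 fusion 1.35 nM · Times – 5 h incubation at 4 °C · Medium – pH 7.5 Tris-based buffer · Technique – TR-FRET, Eu(K)-anti-GST donor, streptavidin-D2 acceptor, ex 340, em 617/671 nm · Benchmarks – high control biotin, low control 0.6% DMSO · Format – 1536-well plates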
NR2E3 ag-2: activates human NR2E3 receptor; CHO-S Gal4-NCOR/VP16-NR2E3 two-hybrid, luciferase; inhibition of corepressor binding, % at 3.98 µM; 0.35% of 360,000 active; AID 602229;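 active = inhibition above the mean of all tested compounds plus 3 SD, cut at about 70% in these data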;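 note: 0% = DMSO with NR2E3 transfected cells and 100% = cells lacking NR2E3 construct; higher means lower luciferase signal from less NR2E3 corepressor binding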
ADAM10 inh: inhibits human ADAM10 | O14672 | recombinant ADAM10, EDANS/DABCYL FRET peptide cleavage, 3 h | inhibition, % at 7 µM | 0.62% of 370,000 active;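 active = inhibition above a per-campaign cutoff equal to the mean of compounds falling between control-based bounds plus 3 SD, cut at about 20% in these data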;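 note: 0% = DMSO wells while the 100% control is not disclosed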
NR2E3 ag confirm: confirmation of human NR2E3 nuclear receptor agonists | shares compounds with NR2E3 ag-1 | cell-free NR2E3 corepressor release, TR-FRET, 5 h | activation (reported as inhibition), % at 3.98 µM | 39% of 360 active | AID 2379; in the data active = activation above about 20%
PPARg-NCOR2 ag: counter-screen for NR2E3 agonists: human PPARgamma-NCOR2 interaction agonists | TR-FRET PPARg-NCOR2 coregulator interaction, biochemical | shares compounds with NR2E3 ag-1 | inhibition, % at 3.98 µM | 45% of 360 active; in the data active = inhibition above about 20%;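 note: 0% = DMSO vehicle and 100% = wells without protein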
Active calls of the source: *; i = inactive; ? = inconclusive; nt = no result shown.

SMILES	JMJD2C inh	proKLK7 act	ADAM17 inh	NR2E3 ag-1	NR2E3 ag-2	ADAM10 inh	NR2E3 ag confirm	PPARg-NCOR2 ag
CCCc1nnc(SCC(=O)NC2CCCC2)n1CCOC	4	0	6	-1	-17	9	nt	nt
N#CC1=C(N)SC(N)=C(C#N)C1c1ccoc1	8	nt	nt	36*	nt	nt	23*	27*
COc1ccc(/C=N/NC(=O)C(=O)N2CCN(c3ccccc3OC)CC2)cc1	8	0	-2	30*	-19	4	-6	-9
Cc1cc(N2C(=O)C(O)=C(C(=O)c3cc4ccccc4o3)C2c2cccs2)no1 (stereo unspecified)	2	1	-4	24*	13	-4	31*	34*
COc1ccc(S(=O)(=O)N(C)CC(=O)N2CCC(C)CC2)cc1Cl	7	0	-7	22*	-11	6	-9	-6
CC1=NN(c2ccc(C)c(C)c2)C(=O)C1C(c1cccc(O)c1)C1C(=O)N(c2ccc(C)c(C)c2)N=C1C (stereo unspecified)	13	1	5	21*	28	9	-4	6
Cn1cccc1/C=N/NC(=O)CSc1nc2ccccc2n1C	-17	0	-5	5	-12	-4	nt	nt
COc1ccc(/C=C/c2c(-c3ccc(OC)cc3)oc3ccc(-c4ccc(OC)cc4)cc23)cc1	-7	0	-4	1	-15	-3	nt	nt
CCCCCn1c(NC(=O)c2ccco2)c(S(=O)(=O)c2ccc(C)cc2)c2nc3ccccc3nc21	-3	-5	-197	20*	-7	-489	9	42*
CC1Cc2ccccc2N1C(=S)NC(=O)c1cccc(Br)c1 (stereo unspecified)	-2	0	-3	-2	26	2	nt	nt
CC(C)(C)C(=O)CSc1nc2c(c(-c3cccs3)c1C#N)CCC2	-5	0	-1	21*	-28	0	5	18
O=C(CCCn1c(=S)[nH]c2cc3c(cc2c1=O)OCO3)NCc1cccc(Cl)c1	0	0	-2	28*	0	2	18	22*
COc1ccc2nc(C)cc(SCC(=O)Nc3c(C)cc(C)cc3C)c2c1	14	-1	4	36*	-17	3	-55	-55
Cc1cc(C)c(OCC(=O)Nc2ccc3c(c2)OCO3)cc1C	-8	0	-3	29*	-5	1	12	18
COC(=O)c1c(C(=O)OC)c2c(-c3ccccc3)cc3cccc1n32	nt	-61	-433	nt	-5	i	nt	nt
O=C(O)c1ccc2c(c1)C(=O)/C(=C\c1ccco1)C2=O	-13	1	-19	38*	-25	7	10	26*
Cc1cccc(-c2nc(=S)c3c(n2Cc2ccco2)CCCC3)c1	5	0	-5	28*	10	-2	4	8
COC(/C=C/Nc1ccc(Br)cc1)=C(C#N)C#N	9	-1	0	3	4	-3	nt	nt
O=C1C(=O)N(Cc2cccnc2)C(c2cccc(Br)c2)/C1=C(/O)c1ccc2c(c1)OCO2 (stereo unspecified)	3	0	-1	47*	-5	-4	27*	31*
CCOc1cc(C)nc(N2CCC(C(=O)NC3CC3)CC2)n1	nt	1	-1	nt	-1	-9	nt	nt
COc1ccc(NC(=O)Nc2cccc3c2O[C@H](CN(C)C(=O)Nc2ccc(C(F)(F)F)cc2)[C@@H](C)CN([C@H](C)CO)C3=O)cc1	-6	nt	nt	nt	2	nt	nt	nt
CCOC(=O)C(CCc1ccccn1)c1ccccc1 (stereo unspecified)	nt	0	-4	nt	-7	0	nt	nt
Cc1ccc(C2C(C(=O)c3cc4ccccc4o3)=C(O)C(=O)N2c2cc(C)on2)cc1 (stereo unspecified)	-18	1	-5	23*	27	-2	28*	35*
C=CC[N@@+]12CC[C@]34c5ccccc5N5/C=C6\C7N(/C=C(\C53)[C@@H](C[C@@H]41)/C(=C/CO)C2)c1ccccc1[C@@]71CC[N@@+]2(CC=C)C/C(=C\CO)[C@@H]6C[C@@H]12 (stereo partly specified)	nt	2	-1	2	0	-6	nt	nt
O=C(OC12CCCN(C1)/C(=C/c1ccccc1)C2)c1ccc(F)cc1 (stereo unspecified)	nt	1	0	nt	nt	-15	nt	nt
SMILES	JMJD2C inh	proKLK7 act	ADAM17 inh	NR2E3 ag-1	NR2E3 ag-2	ADAM10 inh	NR2E3 ag confirm	PPARg-NCOR2 ag
Cn1cccc1/C=N/NC(=O)c1ccccn1	4	1	-3	1	-118	-4	nt	nt
O=C(CCc1nnc(C2CCCCC2)o1)N1CCC(Oc2cccnc2)CC1	-5	0	2	-3	-3	2	nt	nt
O=C(N/C(=C\c1ccccc1)C(=O)N1CCCCC1)c1ccc(Br)o1	9	0	-3	0	8	1	nt	nt
NS(=O)(=O)c1cc(C(=O)NC2CCSc3ccccc32)ccc1Cl (stereo unspecified)	3	0	-1	20*	-12	5	7	-2
O=S(=O)(Nc1cccnc1)c1ccc(Br)c2ccccc12	10	-1	0	30*	14	6	17	21*
Cn1nc(-c2ccc(Cl)cc2)nc2c(=O)n(C)c(=O)nc1-2	?	nt	nt	37*	nt	nt	32*	56*
O=C(NN1C(=O)C2C3C=CC(C3)C2C1=O)c1ccccc1 (stereo unspecified)	1	0	-2	0	-11	-6	nt	nt
COc1cccc(OCC(=O)NNC(=O)c2cccs2)c1	30	0	-4	0	8	5	nt	nt
O=C(N/C(=C\c1ccc(-c2ccccc2)o1)C(=O)N1CCOCC1)c1ccccc1	nt	1	2	nt	-4	-7	nt	nt
CC(=O)Nc1ccc2c(c1)C(N1CC3CCC(CC3)C1)c1ccccc1-2 (stereo unspecified)	nt	1	-2	nt	-5	1	nt	nt
O=C(NNC1=NCCC1)C1CC1	-9	0	2	-1	-7	-11	nt	nt
CC(C)N(C(=O)Nc1ccc2nsnc2c1)C(C)C	4	1	-16	38*	nt	-56	-13	-9
CC(=O)Nc1ccc(CN2C(=O)C(C)(C)ON=C2c2ccc(C(F)(F)F)cc2)cc1	nt	-1	-1	nt	25	10	nt	nt
CC(=O)N1CCOc2ccc(S(=O)(=O)N3CC(C)CC(C)C3)cc21 (stereo unspecified)	16	0	-1	2	-35	-5	nt	nt
CCOc1ccc(NC(=S)Nc2ccc3nsnc3c2)cc1	0	0	7	31*	-29	0	-16	-4

Assay outcomes (PubChem BioAssay)
